In ChEMBL document CHEMBL3046968, “Combined strategy for phytotoxicity enhancement of benzoxazinones” (J Agric Food Chem, 2010):
The source made the active and inactive calls. The rule behind the calls is not given here.

What follows are compounds tested on Solanum lycopersicum (assay: Phytotoxicity against Solanum lycopersicum (tomato) assessed as growth inhibition of root length measured 5 days post treatment). Conditions: not given.
Assay type: functional, organism-based
Procedure, shortened: (§1)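 Lettuce or tomato seeds were grown for 5 days on one filter-paper sheet in 90 mm dishes. The medium was aqueous 10^-2 M MES adjusted to pH 6.0 with NaOH. Compounds were taken from DMSO stocks and diluted into buffer (5 μL DMSO/mL), giving final levels of 1, 0.5, 0.1, 0.05 and 0.01 mM. Root length was acquired automatically. EC50 came from a constant-slope sigmoidal dose-response fit versus log concentration.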

Compound | growth inhibition (GI)
O=C1C(c2ccccc2)Oc2c(Cl)cccc2N1O (stereo not drawn) | Active
CCCC1Oc2ccc(Cl)cc2N(O)C1=O (stereo not drawn) | Active
CCC1Oc2ccc(F)cc2N(O)C1=O [6-F-2-Et-D-DIBOA] | Active
CCC(=O)ON1C(=O)COc2ccc(F)cc21 | Active
CCC1Oc2c(Cl)cccc2N(O)C1=O (stereo not drawn) | Active
CCCC1Oc2c(Cl)cccc2N(O)C1=O (stereo not drawn) | Active
CCC(=O)ON1C(=O)COc2c(Cl)cccc21 | Active
CCCCC(=O)ON1C(=O)COc2ccc(Cl)cc21 [6-Cl-4-Val-D-DIBOA] | Active
CCC1Oc2ccc(Cl)cc2N(O)C1=O [6-Cl-2-Et-D-DIBOA] | Active
CCCCC(=O)ON1C(=O)COc2ccc(F)cc21 | Active
O=C1C(c2ccccc2)Oc2ccc(Cl)cc2N1O (stereo not drawn) | Active
CCCON1C(=O)COc2ccc(Cl)cc21 [6-Cl-4-Pr-D-DIBOA] | Active
O=C1C(c2ccccc2)Oc2ccc(F)cc2N1O (stereo not drawn) | Active

Same assay, conditions: 120 h

Compound | IC50
CCC1Oc2ccc(Cl)cc2N(O)C1=O [6-Cl-2-Et-D-DIBOA] | 2300 nM

These compounds were tested on Solanum lycopersicum (assay: Phytotoxicity against Solanum lycopersicum (tomato) assessed as growth inhibition of root length at 1 to 5 uM measured 5 days post treatment). Conditions: not given.
Assay type: functional, organism-based
Procedure, shortened: (§2)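 Seeds germinated in Petri dishes on one filter-paper sheet, in aqueous solution buffered with 10^-2 M MES and brought to pH 6.0 with NaOH. Compounds were dissolved in DMSO, then diluted into buffer (5 μL DMSO/mL). Root length was recorded by automated image acquisition with statistical analysis.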

Compound | growth inhibition (GI)
CCCCC(=O)ON1C(=O)COc2ccc(Cl)cc21 [6-Cl-4-Val-D-DIBOA] | Active
CCCON1C(=O)COc2ccc(Cl)cc21 [6-Cl-4-Pr-D-DIBOA] | Active

These compounds were tested on Lepidium sativum (assay: Phytotoxicity against Lepidium sativum assessed as growth inhibition of root length measured 4 days post treatment). Conditions: not given.
Assay type: functional, organism-based
Procedure, shortened: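 Cress bioassay run over 4 days in 90 mm Petri dishes with one filter-paper sheet. Seeds were in aqueous 10^-2 M MES buffer at pH 6.0, set with 1 M NaOH. DMSO stocks were diluted into buffer at 5 μL/mL to final concentrations of 1, 0.5, 0.1, 0.05 and 0.01 mM. Root length was recorded by an automated system. Values were fitted to a constant-slope sigmoidal curve against log concentration to obtain EC50.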

Compound | growth inhibition (GI)
O=C1C(c2ccccc2)Oc2c(Cl)cccc2N1O (stereo not drawn) | Active
CCCC1Oc2ccc(Cl)cc2N(O)C1=O (stereo not drawn) | Active
CCC1Oc2ccc(F)cc2N(O)C1=O [6-F-2-Et-D-DIBOA] | Active
CCC(=O)ON1C(=O)COc2ccc(F)cc21 | Active
CCC1Oc2c(Cl)cccc2N(O)C1=O (stereo not drawn) | Active
CCCC1Oc2c(Cl)cccc2N(O)C1=O (stereo not drawn) | Active
CCC(=O)ON1C(=O)COc2c(Cl)cccc21 | Active
CCCCC(=O)ON1C(=O)COc2ccc(Cl)cc21 [6-Cl-4-Val-D-DIBOA] | Active
CCC1Oc2ccc(Cl)cc2N(O)C1=O [6-Cl-2-Et-D-DIBOA] | Active
CCCCC(=O)ON1C(=O)COc2ccc(F)cc21 | Active
O=C1C(c2ccccc2)Oc2ccc(Cl)cc2N1O (stereo not drawn) | Active
CCCON1C(=O)COc2ccc(Cl)cc21 [6-Cl-4-Pr-D-DIBOA] | Active
O=C1C(c2ccccc2)Oc2ccc(F)cc2N1O (stereo not drawn) | Active

Same assay, conditions: 96 h

Compound | IC50
CCC1Oc2ccc(F)cc2N(O)C1=O [6-F-2-Et-D-DIBOA] | 1000 nM
CCCCC(=O)ON1C(=O)COc2ccc(Cl)cc21 [6-Cl-4-Val-D-DIBOA] | 60 nM
CCC1Oc2ccc(Cl)cc2N(O)C1=O [6-Cl-2-Et-D-DIBOA] | 400 nM
CCCON1C(=O)COc2ccc(Cl)cc21 [6-Cl-4-Pr-D-DIBOA] | 60 nM

These compounds were tested on Lactuca sativa (assay: Phytotoxicity against Lactuca sativa (lettuce) assessed as growth inhibition of root length at 1 to 5 uM measured 5 days post treatment). Conditions: not given.
Assay type: functional, organism-based
Procedure, shortened: as §2

Compound | growth inhibition (GI)
CCCCC(=O)ON1C(=O)COc2ccc(Cl)cc21 [6-Cl-4-Val-D-DIBOA] | Active
CCCON1C(=O)COc2ccc(Cl)cc21 [6-Cl-4-Pr-D-DIBOA] | Active

These compounds were tested on Lactuca sativa (assay: Phytotoxicity against Lactuca sativa (lettuce) assessed as growth inhibition of root length measured 5 days post treatment). Conditions: not given.
Assay type: functional, organism-based
Procedure, shortened: as §1

Compound | growth inhibition (GI)
O=C1C(c2ccccc2)Oc2c(Cl)cccc2N1O (stereo not drawn) | Active
CCCC1Oc2ccc(Cl)cc2N(O)C1=O (stereo not drawn) | Active
CCC1Oc2ccc(F)cc2N(O)C1=O [6-F-2-Et-D-DIBOA] | Active
CCC(=O)ON1C(=O)COc2ccc(F)cc21 | Active
CCC1Oc2c(Cl)cccc2N(O)C1=O (stereo not drawn) | Active
CCCC1Oc2c(Cl)cccc2N(O)C1=O (stereo not drawn) | Active
CCC(=O)ON1C(=O)COc2c(Cl)cccc21 | Active
CCCCC(=O)ON1C(=O)COc2ccc(Cl)cc21 [6-Cl-4-Val-D-DIBOA] | Active
CCC1Oc2ccc(Cl)cc2N(O)C1=O [6-Cl-2-Et-D-DIBOA] | Active
CCCCC(=O)ON1C(=O)COc2ccc(F)cc21 | Active
O=C1C(c2ccccc2)Oc2ccc(Cl)cc2N1O (stereo not drawn) | Active
CCCON1C(=O)COc2ccc(Cl)cc21 [6-Cl-4-Pr-D-DIBOA] | Active
O=C1C(c2ccccc2)Oc2ccc(F)cc2N1O (stereo not drawn) | Active

The compounds below were run on Solanum lycopersicum (assay: Phytotoxicity against Solanum lycopersicum (tomato) assessed as growth inhibition of root length at 1 uM measured 5 days post treatment). Conditions: 120 h, read-out: GI.
Assay type: functional
Procedure, shortened: as §2

Compound | inhibition of growth at 1 µM
CCCCC(=O)ON1C(=O)COc2ccc(Cl)cc21 [6-Cl-4-Val-D-DIBOA] | 50%
CCCON1C(=O)COc2ccc(Cl)cc21 [6-Cl-4-Pr-D-DIBOA] | 50%

Each compound was assayed on Allium cepa (assay: Phytotoxicity against Allium cepa (onion) assessed as growth inhibition of root length at 1 uM measured 7 days post treatment). Conditions: 168 h, read-out: GI.
Assay type: functional

Compound | inhibition of growth at 1 µM
CCC1Oc2ccc(F)cc2N(O)C1=O [6-F-2-Et-D-DIBOA] | 50%
CCCCC(=O)ON1C(=O)COc2ccc(Cl)cc21 [6-Cl-4-Val-D-DIBOA] | 90%
CCC1Oc2ccc(Cl)cc2N(O)C1=O [6-Cl-2-Et-D-DIBOA] | 60%
CCCON1C(=O)COc2ccc(Cl)cc21 [6-Cl-4-Pr-D-DIBOA] | 50%

The compounds below were run on Lactuca sativa (assay: Phytotoxicity against Lactuca sativa (lettuce) assessed as growth inhibition of root length at 5 uM measured 5 days post treatment). Conditions: 120 h, read-out: GI.
Assay type: functional
Procedure, shortened: as §2

Compound | inhibition of growth at 5 µM
CCCCC(=O)ON1C(=O)COc2ccc(Cl)cc21 [6-Cl-4-Val-D-DIBOA] | 50%
CCCON1C(=O)COc2ccc(Cl)cc21 [6-Cl-4-Pr-D-DIBOA] | 50%

These compounds were tested on Allium cepa (assay: Phytotoxicity against Allium cepa (onion) assessed as growth inhibition of root length at 1 to 5 uM measured 7 days post treatment). Conditions: not given.
Assay type: functional, organism-based
Procedure, shortened: as §2

Compound | growth inhibition (GI)
CCCCC(=O)ON1C(=O)COc2ccc(Cl)cc21 [6-Cl-4-Val-D-DIBOA] | Active
CCCON1C(=O)COc2ccc(Cl)cc21 [6-Cl-4-Pr-D-DIBOA] | Active

What follows are compounds tested on Allium cepa (assay: Phytotoxicity against Allium cepa (onion) assessed as growth inhibition of root length measured 7 days post treatment). Conditions: not given.
Assay type: functional, organism-based
Procedure, shortened: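 Onion seeds germinated in 90 mm Petri dishes on one filter-paper sheet, in aqueous 10^-2 M MES buffer brought to pH 6.0 with NaOH. Compounds were dissolved in DMSO and diluted into buffer (5 μL DMSO/mL) to test concentrations of 1, 0.5, 0.1, 0.05 and 0.01 mM. Root length was recorded after 7 days by automated image acquisition. EC50 was derived from a constant-slope sigmoidal fit on a log concentration scale.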

Compound | growth inhibition (GI)
O=C1C(c2ccccc2)Oc2c(Cl)cccc2N1O (stereo not drawn) | Active
CCCC1Oc2ccc(Cl)cc2N(O)C1=O (stereo not drawn) | Active
CCC1Oc2ccc(F)cc2N(O)C1=O [6-F-2-Et-D-DIBOA] | Active
CCC(=O)ON1C(=O)COc2ccc(F)cc21 | Active
CCC1Oc2c(Cl)cccc2N(O)C1=O (stereo not drawn) | Active
CCCC1Oc2c(Cl)cccc2N(O)C1=O (stereo not drawn) | Active
CCC(=O)ON1C(=O)COc2c(Cl)cccc21 | Active
CCCCC(=O)ON1C(=O)COc2ccc(Cl)cc21 [6-Cl-4-Val-D-DIBOA] | Active
CCC1Oc2ccc(Cl)cc2N(O)C1=O [6-Cl-2-Et-D-DIBOA] | Active
CCCCC(=O)ON1C(=O)COc2ccc(F)cc21 | Active
O=C1C(c2ccccc2)Oc2ccc(Cl)cc2N1O (stereo not drawn) | Active
CCCON1C(=O)COc2ccc(Cl)cc21 [6-Cl-4-Pr-D-DIBOA] | Active
O=C1C(c2ccccc2)Oc2ccc(F)cc2N1O (stereo not drawn) | Active

Same assay, conditions: 168 h

Compound | IC50
CCC1Oc2ccc(F)cc2N(O)C1=O [6-F-2-Et-D-DIBOA] | 1300 nM
CCCCC(=O)ON1C(=O)COc2ccc(Cl)cc21 [6-Cl-4-Val-D-DIBOA] | 200 nM
CCC1Oc2ccc(Cl)cc2N(O)C1=O [6-Cl-2-Et-D-DIBOA] | 1600 nM
CCCON1C(=O)COc2ccc(Cl)cc21 [6-Cl-4-Pr-D-DIBOA] | 200 nM

What follows are compounds tested on Lepidium sativum (assay: Phytotoxicity against Lepidium sativum assessed as growth inhibition of root length at < 1 uM measured 4 days post treatment). Conditions: not given.
Assay type: functional, organism-based

Compound | growth inhibition (GI)
CCC(=O)ON1C(=O)COc2ccc(F)cc21 | Active
CCCCC(=O)ON1C(=O)COc2ccc(Cl)cc21 [6-Cl-4-Val-D-DIBOA] | Active
CCC1Oc2ccc(Cl)cc2N(O)C1=O [6-Cl-2-Et-D-DIBOA] | Active
